The values that follow come from PubChem BioAssay.

The structures appear in SMILES notation. Unmarked numbers belong to inactive results. Inconclusive results are not listed. Activity calls are given as the source filed them.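 How the source made its calls, unless noted: active means viability at or below 27.92% in each of two runs, the all-compound median minus 4 SD; inconclusive means no clear call, values can overlap the other calls; inactive means the rest.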

Assay [1] is described as follows: OD615 S. cerevisiae growth inhibition, permissive medium, pilot counter-assay, permissive growth control for S. cerevisiae lifespan shortening project (AID 705;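 active means growth inhibition above 25% in both replicates, a cutoff set 3 SD above the mean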). The note with it: OD615, 24 h, at 10 µM, stronger effect = higher value. In short, it runs like this: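 Test system: Saccharomyces cerevisiae strain carrying genetically modified DeaD replicative-lifespan system; buffer or medium: SC raffinose/galactose permissive medium; dosing: one dose 10 µM, DMSO 0.25% final; times: 24 h exposure, 30 °C; measured by: OD at 615 nm; read-out basis: growth inhibition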

Assay [2] in a line: Restrictive medium S. cerevisiae growth inhibition, OD615, pilot screen of yeast lifespan reduction project, restrictive growth control (AID 706;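 active means growth inhibition above a set limit, 3 SD over mean compound inhibition, in both replicates, cut at about 43% in these data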;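 further: modified DeaD lifespan yeast strain shifted to restrictive glucose medium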). The note with it: OD615, 48 h, at 10 µM, stronger effect = higher value. Summed up:
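material = engineered S. cerevisiae DeaD strain | buffer or medium = glucose-based CSMM-D restrictive medium | dosing = one concentration, 10 µM final, 0.25% DMSO | schedule = 4 h pre-growth plus 48 h compound exposure, 30 °C | detection = OD615 absorbance reading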

Assay [3] can be described thus: viability gain of MRP-1-high H69AR cells under doxorubicin, pilot screen, MRP-1 activator project, CellTiter-Glo, duplicate (AID 807;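 active means viability increase at or above a cutoff of the median across tested compounds plus 3 SD, cut at about 8.5% in these data, passing the limit was not always enough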;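 further: compound pretreatment 18-22 h then 72 h combined with doxorubicin; 0% = doxorubicin alone and 100% = vehicle without doxorubicin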). The note with it: H69AR viability with doxorubicin, CellTiter-Glo luminescence; at 10 µM; stronger effect = higher value. For orientation: ATP-based viability assays read luminescence as a measure of living cells.
A short description of assay [4]: growth suppression of beta-catenin knockout HCT116, pilot screen, human colon tumor cells (AID 823;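 active means cell viability at or below a set limit in both duplicate runs, the limit being the all-compound median minus 4 SD, cut at about 23% in these data, passing the limit was not always enough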;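 further: 0% = wells killed by 20 µM Hyamine and 100% = untreated DMSO cell wells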). The note with it: CellTiter-Glo, 60 h, at 10 µM, stronger effect = lower value.
A short description of assay [5]: growth suppression of PTEN-deleted HCT116, pilot screen, cell-based, HCT116 clonal line, CellTiter-Glo (AID 824).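 Further: 0% = 20 µM Hyamine control and 100% = vehicle cell control.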 The note with it: 60 h, at 10 µM, stronger effect = lower value.
Assay [6] is described as follows: inhibitors of the yeast RAM network, pilot screen, dse1pr::URA3 reporter, 5-FOA selection (AID 869;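 active means inhibition over a set limit, the all-compound mean plus 3 SD, in both replicate runs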;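 further: 0% = DMSO wells with no growth and 100% = 10 µM 1-NA-PP1 with full growth; RAM network block rescues cells from 5-FOA so hits raise OD615 growth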). The note with it: S. cerevisiae dse1pr::URA3 5-FOA growth, OD615, 2 d; at 10 µM; stronger effect = higher value; strain carries analog-sensitive mutant Cbk1 kinase.
Assay [7] can be described thus: RAM signaling pathway blockade in yeast – S. cerevisiae, Pdr1DBD-CYC8 efflux-inhibited sensitized strain, primary screen (AID 1298;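 active means RAM network inhibition above 8.4% in each of two replicates, 3 SD over the compound average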;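 further: 0% = DMSO untreated cells without growth and 100% = 10 µM 1-NA-PP1 full growth; higher means more yeast growth rescued from 5-FOA killing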). The note with it: S. cerevisiae cbk1-as DSE1-URA3 strain, 5-FOA growth OD615, 2 d; at 50 µM; stronger effect = higher value.

Usually viability stands for a read-out of living cells in per cent, often relative to untreated cells. Broadly, the inhibition is the change of the read-out against control, counted positive when it falls. On to `CCCC(=O)Nc1nnc(-c2ccc(Cl)s2)o1`, for which the growth inhibition was -6.95% in assay [1] and 2.92% in assay [2]. The viability increase in assay [3] was -3.1%. Also, the viability in assay [4] is 95.6%; in assay [5], 91.2%. Besides, in assay [6], the inhibition is 1.61%. Also, the RAM network inhibition in assay [7] was 1.6%.
In the case of `COCC(=O)Nc1ccc(C(N)=O)cc1`, the growth inhibition was -13.6% in assay [1] and -6.43% in assay [2]. Besides, the viability increase in assay [3] was -0.44%. Moreover, the viability in assay [4] is 96.5%; in assay [5] it was 95.3%. For the same compound, the inhibition in assay [6] is 1.91%. The RAM network inhibition in assay [7] is 7.41%.
As to `Cc1noc(C)c1S(=O)(=O)NCc1ccc2c(c1)OCO2`, the results for the growth inhibition in assay [1] and in assay [2] were -1.3% and -6.16%, respectively. Besides, the viability increase in assay [3] was -1.12%. The viability in assay [4] is 97.5%; in assay [5] it was 93.6%. In addition, the inhibition in assay [6] is 2.77%. For the same compound, in assay [7], the RAM network inhibition is 0.27%.
For `COc1ccc(N(C)S(=O)(=O)c2cccc(C(=O)NC3=NCCS3)c2)cc1`, the growth inhibition was -4.93% in assay [1] and -1.7% in assay [2]. Further, the viability increase in assay [3] is -1.55%. Besides, the viability in assay [4] was 91.6%; in assay [5], 89.8%. The inhibition in assay [6] is 1.13%. For the same compound, the RAM network inhibition in assay [7] was 2.28%.
Consider `CC1(C)CC(=O)N(CC(=O)N2CCN(c3ncccn3)CC2)c2ccccc2S1(=O)=O`, for which the growth inhibition in assay [1] is -6.82%; in assay [2], -9.5%. Besides, in assay [3], the viability increase was 0.27%. For the same compound, the figures for the viability in assay [4] and in assay [5] were 102% and 91.8%, respectively. Besides, in assay [6], the inhibition is 0.48%. The RAM network inhibition in assay [7] was -0.32%.
In the case of `CCOc1ccccc1C1C(C(=O)Nc2ccccc2OC)=C(C)Nc2nc(CCCO)nn21` (stereo unspecified), the growth inhibition was -20.1% in assay [1] and -8.73% in assay [2]. Moreover, the viability increase in assay [3] was -3.55%. Besides, the viability is 89.5% in assay [4] and 88% in assay [5]. Moreover, in assay [6], the inhibition was 1.01%. For the same compound, the RAM network inhibition in assay [7] is 4.4%.
On to `CN(C)CCCCCNCCCNC(=O)/C=N\O`, for which the growth inhibition in assay [1] is -2.17%; in assay [2] it was 3.62%. Also, the viability increase in assay [3] was 0.12%. The figures for the viability in assay [4] and in assay [5] were 98.3% and 103%, respectively. Also, the inhibition in assay [6] is 3.2%. In addition, the RAM network inhibition in assay [7] was 1.4%.
In the case of `c1ccc(-c2nnc(-c3ccccn3)nn2)nc1`, the growth inhibition in assay [1] was 34.5% (active); in assay [2], 88.1% (active). In addition, in assay [3], the viability increase is 0.07%. The viability in assay [4] is 68.2%; in assay [5] it was 83%. For the same compound, in assay [6], the inhibition is -0.025%. Besides, the RAM network inhibition in assay [7] was -3%.
As to `O=C(NCC1CCCO1)c1nnc(Cc2ccc(F)cc2)o1` (stereo unspecified), the growth inhibition is -12.6% in assay [1] and 10.5% in assay [2]. Also, in assay [3], the viability increase is -0.18%. The viability in assay [4] is 98.4%; in assay [5], 99.4%. Also, the inhibition in assay [6] was 0.085%. Further, the RAM network inhibition in assay [7] was 1.47%.
Consider `Cc1c(C(=O)NCCN2CCOCC2)oc2ccc(S(=O)(=O)N3CCCCCC3)cc12`, for which the figures for the growth inhibition in assay [1] and in assay [2] were -3.55% and -1.55%, respectively. The viability increase in assay [3] is -2.1%. For the same compound, the viability was 86.1% in assay [4] and 90.6% in assay [5]. In addition, the inhibition in assay [6] was 1.15%. Also, the RAM network inhibition in assay [7] was -1.39%.
For `CCN(CC)C(=O)c1sc(NC(=O)c2ccoc2C)c(C(=O)OC)c1C`, the figures for the growth inhibition in assay [1] and in assay [2] were -5.36% and 5.77%, respectively. For the same compound, the viability increase in assay [3] is -1.15%. Further, the viability in assay [4] was 83.4%; in assay [5], 90.6%. Further, the inhibition in assay [6] was 1.33%. Also, in assay [7], the RAM network inhibition is 7.43%.
On to `COC(=O)c1ccc(C2c3c(oc4ccccc4c3=O)C(=O)N2CCCN2CCOCC2)cc1` (stereo unspecified), for which the growth inhibition is -2.57% in assay [1] and -3.54% in assay [2]. Further, the viability increase in assay [3] is -4.63%. Besides, the viability in assay [4] is 87.6%; in assay [5] it was 82.9%. Also, in assay [6], the inhibition is 0.54%. Also, in assay [7], the RAM network inhibition was 0.48%.
In the case of `Cc1ccc(N2CC(c3nc4ccccc4n3C)CC2=O)cc1C` (stereo unspecified), the growth inhibition is -4.58% in assay [1] and -2.28% in assay [2]. In assay [3], the viability increase was -1.22%. In addition, the viability is 103% in assay [4] and 105% in assay [5]. For the same compound, the inhibition in assay [6] was 0.94%. The RAM network inhibition in assay [7] is 3.07%.
Regarding `CCOc1ccc(-n2c(SC(C)C(=O)OC)nc3c(c2=O)SCC3)cc1` (stereo unspecified), the growth inhibition in assay [1] is -6.67%; in assay [2], -19.6%. The viability increase in assay [3] was -1.08%. The figures for the viability in assay [4] and in assay [5] were 89.6% and 92.2%, respectively. Further, the inhibition in assay [6] was 0.355%. Also, the RAM network inhibition in assay [7] is 5.59%.
Consider `O=C(NCc1ccccc1)c1ccc2c(c1)OCCO2`, for which the growth inhibition in assay [1] is 3.26%; in assay [2], 5.53%. Besides, the viability increase in assay [3] was -1.83%. Also, the viability in assay [4] and in assay [5] was 101% throughout. In addition, in assay [6], the inhibition was 1.48%. In addition, the RAM network inhibition in assay [7] is 0.51%.
Regarding `O=C(C1CCN(S(=O)(=O)c2cccc3cccnc23)CC1)N1CCN(c2ccc(Cl)cc2)CC1`, the growth inhibition in assay [1] is -3.56%; in assay [2] it was 0.215%. In addition, the viability increase in assay [3] was -1.23%. In addition, the viability in assay [4] is 31.1%; in assay [5], 38.6%. Also, the inhibition in assay [6] is 1.4%. Also, the RAM network inhibition in assay [7] was 4.56%.
As to `Cc1cc(Nc2ccc(F)cc2F)n2ncnc2n1`, the growth inhibition in assay [1] is -1.61%; in assay [2] it was 6.47%. The viability increase in assay [3] was -1.6%. In addition, the viability in assay [4] is 96.5%; in assay [5], 97.8%. Also, the inhibition in assay [6] is 1.35%. Further, in assay [7], the RAM network inhibition is 1.04%.
Consider `CCCOC(=O)c1ccc(-n2nnnc2SCC(=O)N2CCCCC2)cc1`, for which the growth inhibition is -11.6% in assay [1] and -5.64% in assay [2]. Also, in assay [3], the viability increase is -0.35%. The viability was 80.3% in assay [4] and 86% in assay [5]. In addition, in assay [6], the inhibition is 0.595%. Further, the RAM network inhibition in assay [7] was 0.04%.
